Measured values reported in ChEMBL document CHEMBL1132632, “Conformational and quantitative structure-activity relationship study of cytotoxic 2-arylidenebenzocycloalkanones” (J Med Chem, 1999).
pIC50: −log10 of the molar value.

Experiments:
CCRF-CEM [1] = test: Inhibitory activity was tested against CEM cells; type: functional, cell-based; settings: Homo sapiens
P388 [2] = test: Inhibitory activity was tested against P388 cells; type: functional, cell-based; settings: Mus musculus
L1210 [3] = test: Average potency against L1210 cells; type: functional, Mus musculus
Tumor Cell line = test: Tested against human tumor cell lines, mean graph mid point values(MG MID) are determined.; type: functional
Summary of the method: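 Panel of about 55 human tumor cell lines from nine cancer types: leukemia, melanoma, non-small-cell lung, colon, CNS, ovarian, renal, prostate and breast. Compounds were tested from 10⁻⁴ to 10⁻⁸ M, and the 50% growth-inhibitory concentration was found for each line.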

P388 [4] = test: Average potency against P388 cells; type: functional, Mus musculus
CCRF-CEM [5] = test: Average potency against CEM cells; type: functional, Homo sapiens
MOLT-4 [6] = test: Average potency against Molt4/C8cells; type: functional, Homo sapiens
L1210 [7] = test: Inhibitory activity was tested against L1210 cells; type: functional, cell-based; settings: Mus musculus
MOLT-4 [8] = test: Inhibitory activity was tested against Molt4/C8 cells; type: functional, cell-based; settings: Homo sapiens

SMILES | pIC50 (CCRF-CEM [1]) | pIC50 (P388 [2]) | AP (L1210 [3]) [µM] | MG MID (Tumor Cell line) [µM] | AP (P388 [4]) [µM] | AP (CCRF-CEM [5]) [µM] | AP (MOLT-4 [6]) [µM] | pIC50 (L1210 [7]) | pIC50 (MOLT-4 [8])
O=C1CCCCC/C1=C\c1ccc(Cl)cc1 | 4.36 | 4.72 | 227 | 33.1 | 34.5 | 136 | 186 | 4.08 | 4.28
Cc1cccc(/C=C2\CCCCCC2=O)c1 | 3.77 | 4.53 | 227 | 81.3 | 34.5 | 136 | 186 | 3.58 | 3.64
O=C1/C(=C/c2cccc(F)c2)CCCc2ccccc21 | 4.95 | 4.96 | 85.2 | 16.2 | 11.2 | 47 | 66 | 3.87 | 4.55
O=C1CCCCC/C1=C\c1cccc([N+](=O)[O-])c1 | 4.52 | 4.63 | 227 | 30.2 | 34.5 | 136 | 186 | 3.79 | 4.41
O=C1/C(=C/c2ccc(Cl)cc2)CCCc2ccccc21 | 4.82 | 5.02 | 85.2 | 17 | 11.2 | 47 | 66 | 4.29 | 4.48
Cc1cccc(/C=C2\Cc3ccccc3C2=O)c1 | 4.38 | 4.60 | 127 | – | 42.9 | 155 | 267 | 4.30 | 4.10
COc1cccc(/C=C2\CCCCCC2=O)c1 | 3.89 | < 4.30 | 227 | 85.1 | 34.5 | 136 | 186 | 3.55 | 3.77
Cc1ccc(/C=C2\CCCCCC2=O)cc1 | < 3.30 | < 4.30 | 227 | 83.2 | 34.5 | 136 | 186 | < 3.30 | < 3.30
O=C1CCCCC/C1=C\c1cccc(Cl)c1 | 4.39 | 4.59 | 227 | 41.7 | 34.5 | 136 | 186 | 3.84 | 4.05
O=C1CCCCC/C1=C\c1ccc(Br)cc1 | 4.37 | 4.77 | 227 | – | 34.5 | 136 | 186 | 4.16 | 4.31
O=C1/C(=C/c2ccc([N+](=O)[O-])cc2)CCCc2ccccc21 | < 3.30 | 4.96 | 85.2 | 89.1 | 11.2 | 47 | 66 | < 3.30 | < 3.30
O=C1/C(=C/c2cccc([N+](=O)[O-])c2)Cc2ccccc21 | 3.65 | < 4.30 | 127 | 91.2 | 42.9 | 155 | 267 | 3.59 | < 3.30
COc1ccc(/C=C2\CCCCCC2=O)cc1 | 3.71 | < 4.30 | 227 | 100 | 34.5 | 136 | 186 | 3.51 | 3.60
O=C1/C(=C/c2cccc(Br)c2)Cc2ccccc21 | 4.49 | 4.68 | 127 | 46.7 | 42.9 | 155 | 267 | 4.36 | 3.76
O=C1CCCCC/C1=C\c1ccc([N+](=O)[O-])cc1 | 4.44 | 4.60 | 227 | 30.2 | 34.5 | 136 | 186 | 3.98 | 4.40
O=C1/C(=C/c2cccc(Br)c2)CCc2ccccc21 | 5.06 | 4.78 | 135 | 11.8 | 20.9 | 115 | 158 | 3.80 | 4.67
O=C1CCCCC/C1=C\c1ccccc1 | 3.96 | < 4.30 | 227 | 91.2 | 34.5 | 136 | 186 | 3.58 | 3.67
CN(C)c1ccc(/C=C2\CCCCCC2=O)cc1 | 4.35 | 4.73 | 227 | 85.1 | 34.5 | 136 | 186 | 4.10 | 4.24
Cc1cccc(/C=C2\CCCc3ccccc3C2=O)c1 | 4.80 | 4.70 | 85.2 | 20 | 11.2 | 47 | 66 | 4.26 | 4.46
CN(C)c1ccc(/C=C2\CCCc3ccccc3C2=O)cc1 | – | – | 85.2 | 1.41 | 11.2 | 47 | 66 | – | –
O=C1/C(=C/c2cccc([N+](=O)[O-])c2)CCc2ccccc21 | 5.28 | 4.92 | 135 | – | 20.9 | 115 | 158 | 3.60 | 5.10
O=C1/C(=C/c2ccccc2)CCCc2ccccc21 | 4.54 | 4.90 | 85.2 | 18.6 | 11.2 | 47 | 66 | 3.97 | 4.37
COc1cccc(/C=C2\CCCc3ccccc3C2=O)c1 | 5.02 | 4.86 | 85.2 | 15.9 | 11.2 | 47 | 66 | 4.25 | < 4.00
O=C1CCCCC/C1=C\c1ccc(F)cc1 | 3.70 | < 4.30 | 227 | 83.2 | 34.5 | 136 | 186 | 3.54 | 3.60
